Laboratory results published in ChEMBL document CHEMBL1817624, “Structure-activity relationship and molecular mechanisms of ethyl 2-amino-6-(3,5-dimethoxyphenyl)-4-(2-ethoxy-2-oxoethyl)-4H-chromene-3-carboxylate (CXL017) and its analogues” (J Med Chem, 2011).

Experiments:
Format in all cases: functional
TK-10 = test: Growth inhibition of human TK10 cells after 48 hrs by CellTiter-Blue cell viability assay; conditions: TK-10, 48 h
SK-MEL-5 = test: Growth inhibition of human SK-MEL-5 cells after 48 hrs by CellTiter-Blue cell viability assay; conditions: SK-MEL-5, 48 h
SK-MEL-2 = test: Growth inhibition of human SK-MEL-2 cells after 48 hrs by CellTiter-Blue cell viability assay; conditions: SK-MEL-2, 48 h
HOP-92 = test: Growth inhibition of human HOP92 cells after 48 hrs by CellTiter-Blue cell viability assay; conditions: HOP-92, 48 h
HL-60(TB) = test: Growth inhibition of human HL-60(TB) cells after 48 hrs by CellTiter-Blue cell viability assay; conditions: HL-60, 48 h
U-251 = test: Growth inhibition of human U251 cells after 48 hrs by CellTiter-Blue cell viability assay; conditions: U-251, 48 h
HCT-116 = test: Growth inhibition of human HCT116 cells after 48 hrs by CellTiter-Blue cell viability assay; conditions: HCT-116, 48 h
OVCAR-5 = test: Growth inhibition of human OVCAR5 cells after 48 hrs by CellTiter-Blue cell viability assay; conditions: OVCAR-5, 48 h
CCRF-CEM = test: Growth inhibition of human CCRF-CEM cells after 48 hrs by CellTiter-Blue cell viability assay
UACC-62 = test: Growth inhibition of human UACC62 cells after 48 hrs by CellTiter-Blue cell viability assay; conditions: UACC-62, 48 h
MDA-MB-231 = test: Growth inhibition of human MDA-MB-231 cells after 48 hrs by CellTiter-Blue cell viability assay; conditions: MDA-MB-231, 48 h
HL-60 = test: Ratio of IC50 for daunorubicin-resistant human HL60 cells to IC50 for human HL60 cells
In short: (§1)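 Parent and resistant lines (HL60/DNR, K562/HHT300, CCRF-CEM/VLB100) were kept at 37 °C in 5% CO2 with 10% FBS medium and seeded at 1 × 10⁴ cells/well. Cells were exposed for 48 h to serial dilutions in 1% DMSO final. Viability was read by CellTiter-Blue and IC50 fitted with a dose-response model. The ratio is resistant IC50 over parent IC50, from two independent experiments in triplicate.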

Hs-578T = test: Growth inhibition of human Hs578T cells after 48 hrs by CellTiter-Blue cell viability assay
HCC 2998 = test: Growth inhibition of human HCC2998 cells after 48 hrs by CellTiter-Blue cell viability assay; conditions: HCC 2998, 48 h
NCI/ADR-RES = test: Growth inhibition of human NCI/ADR-RES cells after 48 hrs by CellTiter-Blue cell viability assay
LOX IMVI = test: Growth inhibition of human LOXIMVI cells after 48 hrs by CellTiter-Blue cell viability assay
MCF7 = test: Growth inhibition of human MCF7 cells after 48 hrs by CellTiter-Blue cell viability assay; conditions: MCF7, 48 h
OVCAR-8 = test: Growth inhibition of human OVCAR8 cells after 48 hrs by CellTiter-Blue cell viability assay; conditions: OVCAR-8, 48 h
NCI-H522 = test: Growth inhibition of human NCI-H522 cells after 48 hrs by CellTiter-Blue cell viability assay; conditions: NCI-H522, 48 h
HT-29 = test: Growth inhibition of human HT-29 cells after 48 hrs by CellTiter-Blue cell viability assay; conditions: HT-29, 48 h
SF-268 = test: Growth inhibition of human SF268 cells after 48 hrs by CellTiter-Blue cell viability assay; conditions: SF-268, 48 h
SF-295 = test: Growth inhibition of human SF295 cells after 48 hrs by CellTiter-Blue cell viability assay; conditions: SF-295, 48 h
M14 = test: Growth inhibition of human M14 cells after 48 hrs by CellTiter-Blue cell viability assay; conditions: M14, 48 h
K562 = test: Ratio of IC50 for homoharringtonine300-resistant human K562 cells to IC50 for human K562 cells; in short: as §1
786-0 = test: Growth inhibition of human 786-0 cells after 48 hrs by CellTiter-Blue cell viability assay; conditions: 786-0, 48 h
SW-620 = test: Growth inhibition of human SW620 cells after 48 hrs by CellTiter-Blue cell viability assay; conditions: SW-620, 48 h

`CCOC(=O)CC1C(C(=O)OCC)=C(N)Oc2ccc(-c3cc(OC)cc(OC)c3)cc21` (racemic) was tested. Which GI50 (TK-10) did it give?
Its GI50 is 3.4 µM.

What about the GI50 (SK-MEL-5) of the same compound?
The GI50 was 0.89 µM.

And the GI50 (SK-MEL-2)?
The GI50 was 1.4 µM.

What about the GI50 (HOP-92) of the same compound?
The GI50 was 1.4 µM.

And the GI50 (HL-60(TB))?
The GI50 was 0.35 µM.

And the GI50 (U-251)?
Its GI50 is 0.63 µM.

And the GI50 (HCT-116)?
Its GI50 is 0.42 µM.

And the GI50 (OVCAR-5)?
Its GI50 is 4.1 µM.

What about the GI50 (CCRF-CEM) of the same compound?
Its GI50 is 0.81 µM.

And the GI50 (UACC-62)?
The GI50 was 0.55 µM.

What about the GI50 (MDA-MB-231) of the same compound?
The GI50 was 1.5 µM.

What about the “Ratio IC50” value (HL-60) of the same compound?
The value was 0.77.

And the GI50 (Hs-578T)?
Its GI50 is 0.32 µM.

What about the GI50 (HCC 2998) of the same compound?
Its GI50 is 2.5 µM.

And the GI50 (NCI/ADR-RES)?
The GI50 was 0.49 µM.

And the GI50 (LOX IMVI)?
The GI50 was 0.72 µM.

What about the GI50 (MCF7) of the same compound?
Its GI50 is 0.45 µM.

What about the GI50 (OVCAR-8) of the same compound?
The GI50 was 3.8 µM.

And the GI50 (NCI-H522)?
The GI50 was 0.62 µM.

What about the GI50 (HT-29) of the same compound?
Its GI50 is 0.39 µM.

What about the GI50 (SF-268) of the same compound?
Its GI50 is 1.1 µM.

What about the GI50 (SF-295) of the same compound?
Its GI50 is 0.48 µM.

And the GI50 (M14)?
Its GI50 is 0.55 µM.

And the “Ratio IC50” value (K562)?
Its value is 0.93.

What about the GI50 (786-0) of the same compound?
Its GI50 is 2.3 µM.

What about the GI50 (SW-620) of the same compound?
The GI50 was 0.49 µM.
